ChEMBL document CHEMBL4837203, “Innovative C2-symmetric testosterone and androstenedione dimers: Design, synthesis, biological evaluation on prostate cancer cell lines and binding study to recombinant CYP3A4” (Eur J Med Chem, 2021)
pIC50, pKd: −log10 of the molar value.

How the values were obtained:
Cytochrome P450 3A4 [1] = target: T1, Cytochrome P450 3A4 (Homo sapiens, UniProt P08684); assay: Inhibition of human CYP3A4 assessed as dissociation constant; format: ADME
How it was run: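 Spectral titration of 2 μM codon-optimized full-length human CYP3A4 in 0.1 M phosphate pH 7.4 with 20% glycerol and 1 mM DTT, at ambient temperature. Ligand was added from DMSO in small aliquots, keeping final solvent below 2%. Absorbance difference spectra were recorded, and Kd was taken from hyperbolic or quadratic fits to the titration plots.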

Cytochrome P450 3A4 [2] = target: T1, Cytochrome P450 3A4; assay: Inhibition of recombinant human CYP3A4 using BFC as substrate; format: ADME
How it was run: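 Codon-optimized full-length recombinant human CYP3A4 in a soluble reconstituted system. Activity measured was debenzylation of 7-benzyloxy-4-(trifluoromethyl)coumarin; IC50 values were determined.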

LNCaP [3] = assay: Antiproliferative activity against androgen-sensitive human LNCaP cells assessed as inhibition of cell growth incubated for 48 hrs by MTT assay; format: functional, cell-based
How it was run: (§1)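 MTT assay. Cells were seeded at 8 × 10^3/well and left overnight, then grown 48 h in fresh medium with a range of compound concentrations. They were stained with 0.5 mg/mL MTT for 3 h, solubilised in 10% Triton X-100 in acidic isopropanol (0.1 N HCl), and read at 590 nm. Growth inhibition was calculated against control plates fixed on the treatment day. LNCaP and PC3 were kept in RPMI with 10% calf serum. Three replicate wells per condition, three independent repeats.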

PC-3 = assay: Antiproliferative activity against androgen-insensitive human PC-3 cells assessed as inhibition of cell growth incubated for 48 hrs by MTT assay; format: functional, cell-based; details: PC-3, 48 h; how it was run: as §1
DU-145 = assay: Antiproliferative activity against androgen-insensitive human DU-145 cells assessed as inhibition of cell growth incubated for 48 hrs by MTT assay; format: functional, cell-based; details: DU-145, 48 h
LNCaP [4] = assay: Antiproliferative activity against androgen-sensitive human LNCaP cells assessed as inhibition of testosterone-induced cell growth at 0.25 uM incubated for 48 hrs by MTT assay; format: functional; set-up: scale not given: the % may be the effect or the level left
How it was run: (§2)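 Androgen-stimulated proliferation in LNCaP: cells seeded at 8 × 10^3/well in RPMI with 10% FBS and grown 48 h. Then exposed 48 h to 0.1 nM testosterone alone or combined with test agent at 0.125–1 μM. Vehicle control was 0.1% DMSO. Read-out was MTT (3 h, 37 °C) at OD 590 nm, as fold induction versus vehicle. Triplicate wells ×3 repeats.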

LNCaP [5] = assay: Antiproliferative activity against androgen-sensitive human LNCaP cells assessed as inhibition of testosterone-induced cell growth at 0.5 uM incubated for 48 hrs by MTT assay relative to non-stimulation; format: functional; set-up: scale not given: the % may be the effect or the level left; how it was run: as §2
LNCaP [6] = assay: Antiproliferative activity against androgen-sensitive human LNCaP cells assessed as inhibition of testosterone-induced cell growth at 1 uM incubated for 48 hrs by MTT assay relative to non-stimulation; format: functional; set-up: scale not given: the % may be the effect or the level left
How it was run: (§3)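 LNCaP cells were seeded at 8 × 10^3/well in medium with 10% FBS and grown 48 h. They were then exposed for 48 h to 0.1 nM testosterone or DHT, alone or with compound at 0.125, 0.25, 0.5 or 1 μM. Vehicle control was 0.1% DMSO. Read-out was MTT for 3 h at 37 °C, then OD 590 nm, given as fold proliferation versus vehicle. Triplicate wells, three independent repeats; SEM, n = 3.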

LNCaP [7] = assay: Antiproliferative activity against androgen-sensitive human LNCaP cells assessed as inhibition of DHT-induced cell growth at 1 uM incubated for 48 hrs by MTT assay relative to non-stimulation; format: functional; set-up: scale not given: the % may be the effect or the level left
How it was run: (§4)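 LNCaP cells seeded at 8 × 10^3/well in RPMI with 10% FBS and grown 48 h. Then treated with 0.1 nM DHT alone or with test agent at 0.125, 0.25, 0.5 or 1 μM for 48 h. Control was 0.1% DMSO. MTT for 3 h at 37 °C, OD read at 590 nm. Growth expressed as fold of DMSO control. Triplicate wells, three independent repeats.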

LNCaP [8] = assay: Antiproliferative activity against androgen-sensitive human LNCaP cells assessed as inhibition of testosterone-induced cell growth at 0.125 uM incubated for 48 hrs by MTT assay relative to non-stimulation; format: functional; set-up: scale not given: the % may be the effect or the level left; how it was run: as §2
LNCaP [9] = assay: Antiproliferative activity against androgen-sensitive human LNCaP cells assessed as inhibition of DHT-induced cell growth at 0.125 uM incubated for 48 hrs by MTT assay; format: functional; set-up: scale not given: the % may be the effect or the level left; how it was run: as §4
LNCaP [10] = assay: Antiproliferative activity against androgen-sensitive human LNCaP cells assessed as inhibition of DHT-induced cell growth at 0.125 uM incubated for 48 hrs by MTT assay relative to non-stimulation; format: functional; set-up: scale not given: the % may be the effect or the level left; how it was run: as §4
LNCaP [11] = assay: Antiproliferative activity against androgen-sensitive human LNCaP cells assessed as inhibition of DHT-induced cell growth at 0.5 uM incubated for 48 hrs by MTT assay relative to non-stimulation; format: functional; set-up: scale not given: the % may be the effect or the level left; how it was run: as §4
LNCaP [12] = assay: Antiproliferative activity against androgen-sensitive human LNCaP cells assessed as inhibition of DHT-induced cell growth at 0.25 uM incubated for 48 hrs by MTT assay relative to non-stimulation; format: functional; set-up: scale not given: the % may be the effect or the level left; how it was run: as §3

T1 sequence (P08684 whole entry): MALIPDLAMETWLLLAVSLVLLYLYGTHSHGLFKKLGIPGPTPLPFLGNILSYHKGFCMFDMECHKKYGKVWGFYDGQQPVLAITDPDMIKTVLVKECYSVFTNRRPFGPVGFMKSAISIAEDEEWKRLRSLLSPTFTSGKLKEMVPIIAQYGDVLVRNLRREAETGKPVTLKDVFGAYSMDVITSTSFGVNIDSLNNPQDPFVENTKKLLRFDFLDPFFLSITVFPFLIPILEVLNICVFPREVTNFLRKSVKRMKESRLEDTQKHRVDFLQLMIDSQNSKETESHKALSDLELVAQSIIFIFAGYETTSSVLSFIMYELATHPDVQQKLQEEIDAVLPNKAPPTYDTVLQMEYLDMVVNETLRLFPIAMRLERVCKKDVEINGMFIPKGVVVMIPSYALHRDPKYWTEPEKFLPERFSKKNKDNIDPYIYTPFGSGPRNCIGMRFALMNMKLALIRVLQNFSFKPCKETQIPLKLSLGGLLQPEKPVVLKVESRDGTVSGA

| SMILES | pKd (Cytochrome P450 3A4 [1]) | pIC50 (Cytochrome P450 3A4 [2]) | pIC50 (LNCaP [3]) | pIC50 (PC-3) | pIC50 (DU-145) | Activity (LNCaP [4]) [%] | Activity (LNCaP [5]) [%] | Activity (LNCaP [6]) [%] | Activity (LNCaP [7]) [%] | Activity (LNCaP [8]) [%] | Activity (LNCaP [9]) [%] | Activity (LNCaP [10]) [%] | Activity (LNCaP [11]) [%] | Activity (LNCaP [12]) [%] |
| --- | --- | --- | --- | --- | --- | --- | --- | --- | --- | --- | --- | --- | --- | --- |
| C[C@]12CC[C@H]3[C@@H]([C@H](C/C=C\C[C@@H]4CC5=CC(=O)CC[C@]5(C)[C@H]5CC[C@]6(C)[C@@H](O)CC[C@H]6[C@H]45)CC4=CC(=O)CC[C@@]43C)[C@@H]1CC[C@@H]2O | 6.43 | 6.10 | – | – | – | – | – | – | – | – | – | – | – | – |
| C[C@]12CC[C@H]3[C@@H]([C@H](/C=C/C=C/C=C/[C@@H]4CC5=CC(=O)CC[C@]5(C)[C@H]5CC[C@]6(C)[C@H](O)CC[C@H]6[C@H]45)CC4=CC(=O)CC[C@@]43C)[C@@H]1CC[C@H]2O | 5.80 | 4.66 | 4.43 | 4.35 | 4.67 | 100 | 112 | 84 | 100 | 82 | 45 | 54 | 86 | 84 |
| C=C/C=C/[C@@H]1CC2=CC(=O)CC[C@]2(C)[C@H]2CC[C@]3(C)[C@@H](O)CC[C@H]3[C@H]12 | – | – | 4.54 | 4.47 | 4.54 | – | – | – | – | – | – | – | – | – |
| C=C/C=C/[C@@H]1CC2=CC(=O)CC[C@]2(C)[C@H]2CC[C@]3(C)C(=O)CC[C@H]3[C@H]12 | – | – | 4.47 | 4.29 | 4.67 | – | – | – | – | – | – | – | – | – |
| CC(=O)O[C@]1(C(C)=O)CC[C@H]2[C@@H]3C=C(Cl)C4=CC(=O)[C@@H]5C[C@@H]5[C@]4(C)[C@H]3CC[C@@]21C [CYPROTERONE ACETATE] | – | – | 4.22 | 4.24 | 4.29 | – | – | – | – | – | – | – | – | – |
| C=C/C=C/[C@@H]1CC2=CC(=O)CC[C@]2(C)[C@H]2CC[C@]3(C)[C@H](O)CC[C@H]3[C@H]12 | – | – | 4.78 | 4.50 | 4.62 | – | – | – | – | – | – | – | – | – |
| C[C@]12CCC(=O)C=C1C[C@@H](/C=C/C=C/C=C/[C@@H]1CC3=CC(=O)CC[C@]3(C)[C@H]3CC[C@]4(C)C(=O)CC[C@H]4[C@H]13)[C@@H]1[C@@H]2CC[C@]2(C)C(=O)CC[C@@H]12 | 5.85 | 5.44 | 4.14 | 4.54 | 4.27 | – | – | – | – | – | – | – | – | – |
| C[C@]12CC[C@H]3[C@@H](C([C@H]4C=CC[C@H]5C(=O)OC(=O)[C@@H]45)CC4=CC(=O)CC[C@@]43C)[C@@H]1CC[C@@H]2O (some centres not stated) | – | – | 3.88 | 4.20 | 4.06 | – | – | – | – | – | – | – | – | – |
| C[C@]12CC[C@H]3[C@@H]([C@H](C/C=C/C[C@@H]4CC5=CC(=O)CC[C@]5(C)[C@H]5CC[C@]6(C)[C@@H](O)CC[C@H]6[C@H]45)CC4=CC(=O)CC[C@@]43C)[C@@H]1CC[C@@H]2O | 5.15 | 5.19 | – | – | – | – | – | – | – | – | – | – | – | – |
| C[C@]12CC[C@H]3[C@@H]([C@H](/C=C/C=C/C=C/[C@@H]4CC5=CC(=O)CC[C@]5(C)[C@H]5CC[C@]6(C)[C@@H](O)CC[C@H]6[C@H]45)CC4=CC(=O)CC[C@@]43C)[C@@H]1CC[C@@H]2O | 5.26 | 5.92 | 4.92 | 4.87 | 4.84 | 86 | 100 | 98 | 100 | 45 | 45 | 76 | 83 | 83 |
